ChEMBL document CHEMBL1122836, “Angiotensin converting enzyme inhibitors: structure-activity profile of 1-benzazepin-2-one derivatives” (J Med Chem, 1985)

Assays:
[1] = biological target: Angiotensin-converting enzyme (Homo sapiens, UniProt P12821); assay: (§1) In vitro inhibitory activity against Angiotensin I converting enzyme
Rattus norvegicus [2] = assay: In vivo inhibitory activity against Angiotensin I pressor response in normotensive rats after peroral administration; format: functional; conditions: po, read-out: ID50 (the source's name)
Rattus norvegicus [3] = assay: In vivo inhibitory activity against Angiotensin I pressor response in normotensive rats by peroral administration, experiment 2; format: functional; conditions: po, read-out: ID50 (the source's name)
Rattus norvegicus [4] = assay: Maximal changes in blood pressure recorded during the 4 day test period in spontaneous hypertensive rats, at 3 mg/kg peroral dose; format: functional; conditions: route oral
Outline: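 Spontaneously hypertensive rats dosed orally with test compound. Blood pressure was recorded over a 4-day test period. The value is the maximal change in blood pressure seen in that period, given in mm with the oral dose (mg/kg) in brackets.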

Rattus norvegicus [5] = assay: Maximal changes in blood pressure recorded during the 4 day test period in spontaneous hypertensive rats, at 1 mg/kg peroral dose; format: functional; conditions: route oral
Canis familiaris [6] = assay: In vivo inhibitory activity against Angiotensin I pressor response in normotensive dog after peroral administration, ecperiment 2; format: functional; conditions: Canis lupus familiaris, po; read-out: ID50 (the source's name)
Canis familiaris [7] = assay: In vivo inhibitory activity against Angiotensin I pressor response in normotensive dog after peroral administration, experiment 1; format: functional; conditions: Canis lupus familiaris, po; read-out: ID50 (the source's name)
[8] = biological target: T1, Angiotensin-converting enzyme (Rattus norvegicus, UniProt P47820); assay: as §1
T1 sequence (P47820 whole entry): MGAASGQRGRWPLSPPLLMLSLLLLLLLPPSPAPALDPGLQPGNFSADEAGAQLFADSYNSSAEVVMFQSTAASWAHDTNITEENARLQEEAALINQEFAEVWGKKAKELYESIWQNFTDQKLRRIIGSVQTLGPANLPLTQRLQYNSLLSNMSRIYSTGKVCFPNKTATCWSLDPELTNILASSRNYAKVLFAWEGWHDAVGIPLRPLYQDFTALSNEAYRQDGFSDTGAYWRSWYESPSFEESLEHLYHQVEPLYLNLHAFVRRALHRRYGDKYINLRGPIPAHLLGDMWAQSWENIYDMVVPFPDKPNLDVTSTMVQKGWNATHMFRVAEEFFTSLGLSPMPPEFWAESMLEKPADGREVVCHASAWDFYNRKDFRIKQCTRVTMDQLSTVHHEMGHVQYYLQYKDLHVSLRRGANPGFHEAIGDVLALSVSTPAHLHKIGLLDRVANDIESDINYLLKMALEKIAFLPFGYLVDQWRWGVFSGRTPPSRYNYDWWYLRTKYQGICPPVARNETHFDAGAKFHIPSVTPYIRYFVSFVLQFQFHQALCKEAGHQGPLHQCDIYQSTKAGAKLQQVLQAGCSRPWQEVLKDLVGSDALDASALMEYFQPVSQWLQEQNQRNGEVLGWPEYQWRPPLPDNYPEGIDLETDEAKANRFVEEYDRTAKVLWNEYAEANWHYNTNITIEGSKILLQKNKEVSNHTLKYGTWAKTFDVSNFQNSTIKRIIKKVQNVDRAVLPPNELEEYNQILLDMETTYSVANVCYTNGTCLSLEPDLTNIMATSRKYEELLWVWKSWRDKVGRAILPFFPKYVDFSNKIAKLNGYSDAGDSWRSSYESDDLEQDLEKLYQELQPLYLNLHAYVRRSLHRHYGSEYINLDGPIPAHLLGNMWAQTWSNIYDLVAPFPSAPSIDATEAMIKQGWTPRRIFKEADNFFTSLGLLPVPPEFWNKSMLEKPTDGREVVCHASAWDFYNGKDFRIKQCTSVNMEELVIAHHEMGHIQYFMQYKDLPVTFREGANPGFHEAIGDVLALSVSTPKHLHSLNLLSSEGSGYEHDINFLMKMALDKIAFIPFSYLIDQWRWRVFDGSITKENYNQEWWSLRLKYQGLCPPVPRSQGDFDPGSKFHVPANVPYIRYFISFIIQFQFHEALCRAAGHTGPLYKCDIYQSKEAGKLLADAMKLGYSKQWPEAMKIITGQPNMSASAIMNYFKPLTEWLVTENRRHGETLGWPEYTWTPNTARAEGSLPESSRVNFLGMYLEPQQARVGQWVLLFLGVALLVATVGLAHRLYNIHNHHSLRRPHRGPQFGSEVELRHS

Rattus norvegicus [9] = assay: Maximal changes in blood pressure recorded during the 4 day test period in spontaneous hypertensive rats, at 30 mg/kg peroral dose; format: functional; conditions: route oral
Outline: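 Spontaneously hypertensive rats dosed orally and blood pressure recorded over a 4-day test period. Readout is the maximal change in blood pressure (mm) with the oral dose noted; pressure also followed at 24 h after dosing.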

Canis familiaris [10] = assay: In vivo inhibitory activity against Angiotensin I pressor response in normotensive dog after peroral administration; format: functional; conditions: Canis lupus familiaris, po; read-out: ID50 (the source's name)

Angiotensin-converting enzyme (Homo sapiens, UniProt P12821), sequence (P12821 whole entry): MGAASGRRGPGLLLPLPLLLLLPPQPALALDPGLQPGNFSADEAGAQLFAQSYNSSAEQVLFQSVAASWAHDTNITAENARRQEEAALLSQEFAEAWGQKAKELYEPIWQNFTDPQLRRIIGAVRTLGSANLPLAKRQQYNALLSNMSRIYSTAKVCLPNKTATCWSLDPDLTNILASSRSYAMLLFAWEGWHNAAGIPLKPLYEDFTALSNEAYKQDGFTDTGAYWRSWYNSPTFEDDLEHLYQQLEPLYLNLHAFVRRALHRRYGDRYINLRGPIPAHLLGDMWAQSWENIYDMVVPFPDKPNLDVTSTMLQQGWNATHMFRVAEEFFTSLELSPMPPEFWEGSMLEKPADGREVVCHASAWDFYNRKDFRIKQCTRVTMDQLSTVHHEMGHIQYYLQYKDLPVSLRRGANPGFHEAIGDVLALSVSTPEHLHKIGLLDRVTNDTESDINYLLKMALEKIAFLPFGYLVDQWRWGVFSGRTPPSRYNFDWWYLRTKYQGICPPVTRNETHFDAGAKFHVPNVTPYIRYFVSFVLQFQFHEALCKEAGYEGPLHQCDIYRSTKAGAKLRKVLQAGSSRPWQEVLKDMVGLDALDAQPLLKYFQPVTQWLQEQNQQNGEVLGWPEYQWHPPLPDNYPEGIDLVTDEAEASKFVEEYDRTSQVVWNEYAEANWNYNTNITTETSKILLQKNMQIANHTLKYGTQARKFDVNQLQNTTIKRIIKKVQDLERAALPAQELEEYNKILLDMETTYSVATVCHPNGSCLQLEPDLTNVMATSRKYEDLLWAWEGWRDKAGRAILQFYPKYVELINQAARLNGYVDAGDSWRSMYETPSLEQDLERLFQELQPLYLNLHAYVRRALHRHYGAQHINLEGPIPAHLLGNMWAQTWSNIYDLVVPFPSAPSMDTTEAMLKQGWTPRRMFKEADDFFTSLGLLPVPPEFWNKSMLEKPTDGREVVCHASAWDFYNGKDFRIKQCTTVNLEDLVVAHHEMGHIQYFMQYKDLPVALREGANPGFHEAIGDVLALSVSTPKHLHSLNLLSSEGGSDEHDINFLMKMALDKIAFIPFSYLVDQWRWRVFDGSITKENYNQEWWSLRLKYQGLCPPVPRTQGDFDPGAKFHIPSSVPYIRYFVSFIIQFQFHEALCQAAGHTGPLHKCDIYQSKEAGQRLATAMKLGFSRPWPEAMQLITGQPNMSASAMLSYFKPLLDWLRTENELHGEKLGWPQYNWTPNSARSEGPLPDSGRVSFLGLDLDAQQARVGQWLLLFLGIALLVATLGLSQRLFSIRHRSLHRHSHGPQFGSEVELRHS

O=C(O)CN1C(=O)[C@@H](N[C@@H](CSCc2ccccc2)C(=O)O)CCc2ccccc21
IC50 [1]: 2.9 nM

CCOC(=O)[C@H](CCCCNC(=O)OCc1ccccc1)N[C@H]1CCc2ccccc2N(CC(=O)O)C1=O
IC50 [1]: 15 nM

COC(=O)[C@H](CC(C)C)N[C@H]1CCc2ccccc2N(CC(=O)O)C1=O
IC50 [1]: 1000 nM

O=C(O)CN1C(=O)[C@@H](N[C@@H](Cc2ccccc2)C(=O)O)CCc2ccccc21
IC50 [1]: 8.5 nM

CCOC(=O)[C@H](Cc1c[nH]c2ccccc12)N[C@H]1CCc2ccccc2N(CC(=O)O)C1=O
IC50 [1]: 540 nM

O=C(O)CN1C(=O)[C@@H](N[C@@H](CSc2ccccc2)C(=O)O)CCc2ccccc21
IC50 [1]: 4 nM

CC(C)(C)OC(=O)NCCCC[C@H](N[C@H]1CCc2ccccc2N(CC(=O)O)C1=O)C(=O)O
IC50 [1]: 4 nM

CCCC[C@H](N[C@H]1CCc2ccccc2N(CC(=O)O)C1=O)C(=O)OCC
IC50 [1]: 2600 nM

CC(C)C[C@H](N[C@H]1CCc2ccccc2N(CC(=O)O)C1=O)C(=O)O
IC50 [1]: 45 nM

CSCC[C@H](N[C@H]1CCc2ccccc2N(CC(=O)O)C1=O)C(=O)O
IC50 [1]: 6.5 nM

CCOC(=O)[C@H](CCCCN)N[C@H]1CCc2ccccc2N(CC(=O)O)C1=O
IC50 [1]: 40 nM

CCCC[C@H](N[C@H]1CCc2ccccc2N(CC(=O)O)C1=O)C(=O)O
IC50 [1]: 5 nM

O=C(O)CN1C(=O)[C@@H](N[C@@H](COCc2ccccc2)C(=O)O)CCc2ccccc21
IC50 [1]: 10 nM

O=C(O)CN1C(=O)[C@@H](N[C@@H](CSCCc2ccccc2)C(=O)O)CCc2ccccc21
IC50 [1]: 7 nM

O=C(O)CN1C(=O)[C@@H](N[C@@H](CCCCNC(=O)OCc2ccccc2)C(=O)O)CCc2ccccc21
IC50 [1]: 13 nM

O=C(O)CN1C(=O)[C@@H](N[C@@H](Cc2c[nH]c3ccccc23)C(=O)O)CCc2ccccc21
IC50 [1]: 13 nM

CCC[C@H](N[C@H]1CCc2ccccc2N(CC(=O)O)C1=O)C(=O)O
IC50 [1]: 6 nM

CCOC(=O)[C@H](CCc1ccccc1)N[C@@H](C)C(=O)N1CCC[C@H]1C(=O)O
ED50 (Rattus norvegicus [2]): 0.14 mg/kg | ED50 (Rattus norvegicus [3]): 0.28 mg/kg | Delta blood pressure (Rattus norvegicus [4]): -54 mmHg | Delta blood pressure (Rattus norvegicus [5]): -35 mmHg | ED50 (Canis familiaris [6]): 0.096 mg/kg | ED50 (Canis familiaris [7]): 0.15 mg/kg

CCOC(=O)[C@H](CCc1ccccc1)N[C@H]1CCc2ccccc2N(CC(=O)O)C1=O [BENAZEPRIL]
ED50 (Rattus norvegicus [2]): 0.1 mg/kg | IC50 [8]: 1.7 nM | Delta blood pressure (Rattus norvegicus [4]): 50 mmHg

NCCCC[C@H](N[C@H]1CCc2ccccc2N(CC(=O)O)C1=O)C(=O)O [LIBENZAPRIL]
ED50 (Rattus norvegicus [2]): 1.7 mg/kg | IC50 [1]: 7 nM | Delta blood pressure (Rattus norvegicus [9]): -69 mmHg | ED50 (Canis familiaris [10]): 0.07 mg/kg
